Measured values published in ChEMBL document CHEMBL5247575 (J Med Chem, 2018).

Experiments:
Bacteria [1] = assay: Inhibition of bacteria KPC-2 assessed as second order rate constant K2/K using nitrocefin as substrate
Method in brief: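 Steady-state kinetics, 10 mM phosphate-buffered saline pH 7.4. Progress curves recorded with fixed enzyme and nitrocefin and increasing nM inhibitor. Each curve fitted to a time-course equation to give k_obs. k2/K derived from these and corrected for nitrocefin concentration relative to its Km.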

Klebsiella pneumoniae [2] = assay: Synergistic antibacterial activity against Klebsiella pneumoniae 729/1679 producing KPC-3 assessed as meropenem MIC at 4 ug/ml by broth microdilution method; type: functional; conditions: dose 4 µg/ml
Method in brief: (§1)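 Broth microdilution per CLSI guidelines, using custom frozen panels. […] Each partner drug was also tested alone. MICs were run in triplicate and the modal value is reported.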

Acinetobacter baumannii [3] = assay: Synergistic antibacterial activity against ADC deleted Acinetobacter baumannii transfected with pWH1266 producing OXA-24/40 assessed as meropenem MIC at 4 ug/ml by broth microdilution method; type: functional; conditions: dose 4 µg/ml
Pseudomonas aeruginosa [4] = assay: Synergistic antibacterial activity against Pseudomonas aeruginosa 715 assessed as cefepime MIC at 4 ug/ml by broth microdilution method; type: functional; conditions: dose 4 µg/ml
Acinetobacter baumannii [5] = assay: Synergistic antibacterial activity against Acinetobacter baumannii PR420 producing OXA-23/24/40 assessed as meropenem MIC at 4 ug/ml by broth microdilution method; type: functional; conditions: dose 4 µg/ml
Klebsiella pneumoniae [6] = assay: Synergistic antibacterial activity against Klebsiella pneumoniae 1354/2241 producing KPC-3 assessed as cefepime MIC at 4 ug/ml by broth microdilution method; type: functional; conditions: dose 4 µg/ml; method in brief: as §1
Klebsiella pneumoniae [7] = assay: Synergistic antibacterial activity against Klebsiella pneumoniae 901/1860 producing KPC-3 assessed as cefepime MIC at 4 ug/ml by broth microdilution method; type: functional; conditions: dose 4 µg/ml
Pseudomonas aeruginosa [8] = assay: Synergistic antibacterial activity against Pseudomonas aeruginosa 715 assessed as meropenem MIC at 4 ug/ml by broth microdilution method; type: functional; conditions: dose 4 µg/ml
Escherichia coli [9] = assay: Antibacterial activity against Escherichia coli DH10B transfected with pBC SK (-) OXA-48 by broth microdilution method; type: functional
Acinetobacter baumannii [10] = assay: Synergistic antibacterial activity against Acinetobacter baumannii PR363 producing OXA-23 assessed as cefepime MIC at 4 ug/ml by broth microdilution method; type: functional; conditions: dose 4 µg/ml
Escherichia coli [11] = assay: Synergistic antibacterial activity against Escherichia coli DH10B transfected with pBC SK (-) OXA-48 assessed as meropenem MIC at 4 ug/ml by broth microdilution method; type: functional; conditions: dose 4 µg/ml; method in brief: as §1
Escherichia coli [12] = assay: Synergistic antibacterial activity against Escherichia coli DH10B transfected with pBC SK (-) PDC-3 assessed as meropenem MIC at 4 ug/ml by broth microdilution method; type: functional; conditions: dose 4 µg/ml; method in brief: as §1
Klebsiella pneumoniae [13] = assay: Synergistic antibacterial activity against Klebsiella pneumoniae 440/1360 producing KPC-2 assessed as cefepime MIC at 4 ug/ml by broth microdilution method; type: functional; conditions: dose 4 µg/ml; method in brief: as §1
Klebsiella pneumoniae [14] = assay: Synergistic antibacterial activity against Klebsiella pneumoniae 660/1568 producing KPC-3 assessed as meropenem MIC at 4 ug/ml by broth microdilution method; type: functional; conditions: dose 4 µg/ml; method in brief: as §1
Escherichia coli [15] = assay: Synergistic antibacterial activity against Escherichia coli DH10B transfected with pBC SK (-) KPC-3 assessed as meropenem MIC at 4 ug/ml by broth microdilution method; type: functional; conditions: dose 4 µg/ml
Klebsiella pneumoniae [16] = assay: Synergistic antibacterial activity against Klebsiella pneumoniae 761/1723 producing KPC-3 assessed as cefepime MIC at 4 ug/ml by broth microdilution method; type: functional; conditions: dose 4 µg/ml; method in brief: as §1
Pseudomonas aeruginosa [17] = assay: Synergistic antibacterial activity against Pseudomonas aeruginosa 776 assessed as meropenem MIC at 4 ug/ml by broth microdilution method; type: functional; conditions: dose 4 µg/ml
Escherichia coli [18] = assay: Antibacterial activity against Escherichia coli DH10B transfected with pBR322-catI-KPC-2 by broth microdilution method; type: functional
Bacteria [19] = assay: Inhibition of bacteria PDC-3 assessed as half life using nitrocefin as substrate
Klebsiella pneumoniae [20] = assay: Synergistic antibacterial activity against Klebsiella pneumoniae 977/1916 producing KPC-3 assessed as cefepime MIC at 8 ug/ml by broth microdilution method; type: functional; conditions: dose 8 µg/ml
Klebsiella pneumoniae [21] = assay: Synergistic antibacterial activity against Klebsiella pneumoniae 761/1723 producing KPC-3 assessed as cefepime MIC at 8 ug/ml by broth microdilution method; type: functional; conditions: dose 8 µg/ml; method in brief: as §1
Acinetobacter baumannii [22] = assay: Synergistic antibacterial activity against Acinetobacter baumannii PR359 producing OXA-23 assessed as meropenem MIC at 8 ug/ml by broth microdilution method; type: functional; conditions: dose 8 µg/ml
Method in brief: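 Broth microdilution per CLSI guidelines in frozen panels. Test compound held at fixed 8 mg/L while the partner β-lactam concentration was increased. Run in triplicate; modal MIC reported.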

Klebsiella pneumoniae [23] = assay: Synergistic antibacterial activity against Klebsiella pneumoniae NY BS producing OXA-232 assessed as cefepime MIC at 8 ug/ml by broth microdilution method; type: functional; conditions: dose 8 µg/ml
Acinetobacter baumannii [24] = assay: Synergistic antibacterial activity against Acinetobacter baumannii PR476 producing OXA-24/40 assessed as meropenem MIC at 8 ug/ml by broth microdilution method; type: functional; conditions: dose 8 µg/ml
Klebsiella pneumoniae [25] = assay: Synergistic antibacterial activity against Klebsiella pneumoniae 776/1742 producing KPC-2 assessed as meropenem MIC at 8 ug/ml by broth microdilution method; type: functional; conditions: dose 8 µg/ml
Pseudomonas aeruginosa [26] = assay: Synergistic antibacterial activity against Pseudomonas aeruginosa 715 assessed as meropenem MIC at 8 ug/ml by broth microdilution method; type: functional; conditions: dose 8 µg/ml
Klebsiella pneumoniae [27] = assay: Synergistic antibacterial activity against Klebsiella pneumoniae 901/1860 producing KPC-3 assessed as meropenem MIC at 8 ug/ml by broth microdilution method; type: functional; conditions: dose 8 µg/ml
Pseudomonas aeruginosa [28] = assay: Synergistic antibacterial activity against Pseudomonas aeruginosa 839 assessed as cefepime MIC at 8 ug/ml by broth microdilution method; type: functional; conditions: dose 8 µg/ml
Escherichia coli [29] = assay: Synergistic antibacterial activity against Escherichia coli DH10B transfected with pBC SK (-) KPC-3 assessed as cefepime MIC at 8 ug/ml by broth microdilution method; type: functional; conditions: dose 8 µg/ml
Klebsiella pneumoniae [30] = assay: Synergistic antibacterial activity against Klebsiella pneumoniae 977/1916 producing KPC-3 assessed as meropenem MIC at 8 ug/ml by broth microdilution method; type: functional; conditions: dose 8 µg/ml
Acinetobacter baumannii [31] = assay: Synergistic antibacterial activity against Acinetobacter baumannii PR363 producing OXA-23 assessed as meropenem MIC at 8 ug/ml by broth microdilution method; type: functional; conditions: dose 8 µg/ml
Klebsiella pneumoniae [32] = assay: Synergistic antibacterial activity against Klebsiella pneumoniae 935/1884 producing KPC-3 assessed as meropenem MIC at 8 ug/ml by broth microdilution method; type: functional; conditions: dose 8 µg/ml
Escherichia coli [33] = assay: Synergistic antibacterial activity against Escherichia coli DH10B transfected with pBC SK (-) KPC-2 assessed as cefepime MIC at 8 ug/ml by broth microdilution method; type: functional; conditions: dose 8 µg/ml
Klebsiella pneumoniae [34] = assay: Synergistic antibacterial activity against Klebsiella pneumoniae CAV 1543 producing OXA-48 assessed as cefepime MIC at 8 ug/ml by broth microdilution method; type: functional; conditions: dose 8 µg/ml
Pseudomonas aeruginosa [35] = assay: Synergistic antibacterial activity against Pseudomonas aeruginosa 795 assessed as cefepime MIC at 8 ug/ml by broth microdilution method; type: functional; conditions: dose 8 µg/ml
Klebsiella pneumoniae [36] = assay: Synergistic antibacterial activity against Klebsiella pneumoniae 1315/2198 producing KPC-3 assessed as cefepime MIC at 8 ug/ml by broth microdilution method; type: functional; conditions: dose 8 µg/ml; method in brief: as §1
Klebsiella pneumoniae [37] = assay: Synergistic antibacterial activity against Klebsiella pneumoniae 11978 producing OXA-48 assessed as cefepime MIC at 8 ug/ml by broth microdilution method; type: functional; conditions: dose 8 µg/ml; method in brief: as §1
Acinetobacter baumannii [38] = assay: Synergistic antibacterial activity against Acinetobacter baumannii PR408 producing OXA-24/40 assessed as cefepime MIC at 8 ug/ml by broth microdilution method; type: functional; conditions: dose 8 µg/ml

SMILES	K (Bacteria [1])	MIC (Klebsiella pneumoniae [2])	MIC (Acinetobacter baumannii [3])	MIC (Pseudomonas aeruginosa [4])	MIC (Acinetobacter baumannii [5])	MIC (Klebsiella pneumoniae [6])	MIC (Klebsiella pneumoniae [7])	MIC (Pseudomonas aeruginosa [8])	MIC (Escherichia coli [9])	MIC (Acinetobacter baumannii [10])	MIC (Escherichia coli [11])	MIC (Escherichia coli [12])	MIC (Klebsiella pneumoniae [13])	MIC (Klebsiella pneumoniae [14])	MIC (Escherichia coli [15])	MIC (Klebsiella pneumoniae [16])	MIC (Pseudomonas aeruginosa [17])	MIC (Escherichia coli [18])	T1/2 (Bacteria [19])	further results
O.O=C(NC1CCNCC1)[C@@H]1CC[C@@H]2CN1C(=O)N2OS(=O)(=O)O [RELEBACTAM]	2.8 10^4/M/s	≤ 0.12 µg/mL	> 16 µg/mL	16 µg/mL	> 16 µg/mL	≤ 0.12 µg/mL	≤ 0.12 µg/mL	16 µg/mL	> 16 µg/mL	16 µg/mL	0.25 µg/mL	≤ 0.12 µg/mL	1 µg/mL	≤ 0.12 µg/mL	≤ 0.12 µg/mL	≤ 0.12 µg/mL	> 16 µg/mL	> 16 µg/mL	12.8 min	–
N#C[C@@H]1CC[C@@H]2CN1C(=O)N2OS(=O)(=O)[O-].[Na+]	2.4 10^5/M/s	≤ 0.12 µg/mL	> 16 µg/mL	16 µg/mL	16 µg/mL	≤ 0.12 µg/mL	≤ 0.12 µg/mL	16 µg/mL	> 16 µg/mL	8 µg/mL	≤ 0.12 µg/mL	≤ 0.12 µg/mL	0.5 µg/mL	≤ 0.12 µg/mL	≤ 0.12 µg/mL	≤ 0.12 µg/mL	16 µg/mL	> 16 µg/mL	4.1 min	MIC (Klebsiella pneumoniae [20]): ≤ 0.12 µg/mL; MIC (Klebsiella pneumoniae [21]): ≤ 0.12 µg/mL; MIC (Acinetobacter baumannii [22]): 4 µg/mL; MIC (Klebsiella pneumoniae [23]): 1 µg/mL; MIC (Acinetobacter baumannii [24]): 0.25 µg/mL; MIC (Klebsiella pneumoniae [25]): 0.25 µg/mL; MIC (Pseudomonas aeruginosa [26]): 16 µg/mL; MIC (Klebsiella pneumoniae [27]): ≤ 0.12 µg/mL; MIC (Pseudomonas aeruginosa [28]): 8 µg/mL; MIC (Escherichia coli [29]): ≤ 0.12 µg/mL; MIC (Klebsiella pneumoniae [30]): ≤ 0.12 µg/mL; MIC (Acinetobacter baumannii [31]): 2 µg/mL; MIC (Klebsiella pneumoniae [32]): ≤ 0.12 µg/mL; MIC (Escherichia coli [33]): ≤ 0.12 µg/mL; MIC (Klebsiella pneumoniae [34]): 0.25 µg/mL; MIC (Pseudomonas aeruginosa [35]): > 16 µg/mL; MIC (Klebsiella pneumoniae [36]): 0.25 µg/mL; MIC (Klebsiella pneumoniae [37]): 0.5 µg/mL; MIC (Acinetobacter baumannii [38]): 8 µg/mL
NC(=O)[C@@H]1CC[C@@H]2CN1C(=O)N2OS(=O)(=O)[O-].[Na+] [AVIBACTAM SODIUM]	1.3 10^4/M/s	≤ 0.12 µg/mL	> 16 µg/mL	16 µg/mL	> 16 µg/mL	≤ 0.12 µg/mL	≤ 0.12 µg/mL	16 µg/mL	> 16 µg/mL	> 16 µg/mL	≤ 0.12 µg/mL	≤ 0.12 µg/mL	≤ 0.12 µg/mL	≤ 0.12 µg/mL	≤ 0.12 µg/mL	≤ 0.12 µg/mL	–	> 16 µg/mL	14.4 min	–
